Data from ChEMBL document CHEMBL1138439, “Synthesis and structure-activity relationship of novel diarylpyrazole imide analogues as CB1 cannabinoid receptor ligands” (Bioorg Med Chem, 2009).

Each compound was assayed on Mus musculus (assay: Reduction in body weight of diet induced obese C57BL/6J mouse at 10 mL/kg, po for 14 days). Settings: not given.
Type: functional
Parameters: scale not given: the % may be the effect or the level left
Summary of the method: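 Body weight change (g) from start was tracked daily over days 0–14 and compared with a vehicle-treated control group.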
Compound `Cc1c(C(=O)NN2CCCCC2)nn(-c2ccc(Cl)cc2Cl)c1-c1ccc(Cl)cc1` [RIMONABANT] has an Activity of 11.5%.
`Cc1c(C(=O)NC(=O)C(C)(C)C)nn(-c2ccc(Cl)cc2Cl)c1-c1ccc(Cl)cc1` showed an Activity of 2.2%.

These compounds were tested against Cannabinoid receptor 1 (Rattus norvegicus, UniProt P20272) (assay: Displacement of [3H]CP-55940 from CB1R in Sprague-Dawley rat cerebellar membrane). Settings: not given.
Cannabinoid receptor 1, sequence (P20272 whole entry): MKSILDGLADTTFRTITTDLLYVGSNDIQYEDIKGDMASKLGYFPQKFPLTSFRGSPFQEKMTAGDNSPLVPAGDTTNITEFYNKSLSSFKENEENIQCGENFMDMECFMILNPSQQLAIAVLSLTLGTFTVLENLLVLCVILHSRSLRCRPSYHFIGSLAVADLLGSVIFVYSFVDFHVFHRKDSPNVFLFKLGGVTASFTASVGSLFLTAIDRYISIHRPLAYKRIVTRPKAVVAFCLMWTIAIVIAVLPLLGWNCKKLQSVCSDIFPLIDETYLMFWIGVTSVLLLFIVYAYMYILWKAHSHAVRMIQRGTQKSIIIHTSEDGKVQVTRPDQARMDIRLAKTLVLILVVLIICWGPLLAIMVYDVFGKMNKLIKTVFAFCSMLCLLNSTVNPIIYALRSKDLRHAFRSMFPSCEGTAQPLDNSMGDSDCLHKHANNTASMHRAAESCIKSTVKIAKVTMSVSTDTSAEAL
Parameters: species or system Cerebellum
`Cc1c(C(=O)NC(=O)NCC2CCCCC2)nn(-c2ccc(Cl)cc2Cl)c1-c1ccc(Cl)cc1` was tested, and the IC50 was “ND(Insoluble)”.
In the case of `Cc1c(C(=O)NC(=O)NC(C)(C)C)nn(-c2ccc(Cl)cc2Cl)c1-c1ccc(Cl)cc1`, the IC50 is reported as “ND(Insoluble)”.

Same assay, conditions: read-out: IC50
In the case of `Cc1ccc(S(=O)(=O)NC(=O)c2nn(-c3ccc(Cl)cc3Cl)c(-c3ccc(Cl)cc3)c2C)cc1`, the IC50 is reported as greater than 10 µM.
`Cc1c(C(=O)NS(=O)(=O)c2cccc(F)c2)nn(-c2ccc(Cl)cc2Cl)c1-c1ccc(Cl)cc1` showed an IC50 greater than 10 µM.
Work on `CCC(C)(C)C(=O)N(C)C(=O)c1nn(-c2ccc(Cl)cc2Cl)c(-c2ccc(Cl)cc2)c1C` yielded an IC50 of 0.227 µM.
For `Cc1c(C(=O)N(C)C(=O)C2CCCCC2)nn(-c2ccc(Cl)cc2Cl)c1-c1ccc(Cl)cc1`, the IC50 was 0.167 µM.
For `Cc1c(C(=O)NS(=O)(=O)c2ccccc2)nn(-c2ccc(Cl)cc2Cl)c1-c1ccc(Cl)cc1`, the IC50 was 3.64 µM.
`CCC(CC)C(=O)N(C)C(=O)c1nn(-c2ccc(Cl)cc2Cl)c(-c2ccc(Cl)cc2)c1C` showed an IC50 of 0.265 µM.
Compound `Cc1c(C(=O)NS(=O)(=O)Cc2ccccc2)nn(-c2ccc(Cl)cc2Cl)c1-c1ccc(Cl)cc1` has an IC50 greater than 10 µM.
Compound `Cc1c(C(=O)NS(=O)(=O)c2ccc(Cl)cc2)nn(-c2ccc(Cl)cc2Cl)c1-c1ccc(Cl)cc1` has an IC50 greater than 10 µM.
`Cc1c(C(=O)NS(=O)(=O)c2cccc(Cl)c2)nn(-c2ccc(Cl)cc2Cl)c1-c1ccc(Cl)cc1` showed an IC50 of 1.2 µM.
In the case of `Cc1c(C(=O)N(C)C(=O)C(C)(C)C)nn(-c2ccc(Cl)cc2Cl)c1-c1ccc(Cl)cc1`, the IC50 is reported as 0.22 µM.
For `Cc1c(C(=O)NS(=O)(=O)C(C)C)nn(-c2ccc(Cl)cc2Cl)c1-c1ccc(Cl)cc1`, the IC50 was greater than 10 µM.
Compound `Cc1c(C(=O)NS(=O)(=O)c2ccc(F)cc2)nn(-c2ccc(Cl)cc2Cl)c1-c1ccc(Cl)cc1` has an IC50 of 1.2 µM.
With `CCCC(CCC)C(=O)N(C)C(=O)c1nn(-c2ccc(Cl)cc2Cl)c(-c2ccc(Cl)cc2)c1C` the IC50 was 0.247 µM.
`CCCCS(=O)(=O)NC(=O)c1nn(-c2ccc(Cl)cc2Cl)c(-c2ccc(Cl)cc2)c1C` showed an IC50 greater than 10 µM.
`CCCS(=O)(=O)NC(=O)c1nn(-c2ccc(Cl)cc2Cl)c(-c2ccc(Cl)cc2)c1C` was tested, and the IC50 was greater than 10 µM.
